Legend:
[1] = system: 22Rv1 cells; test: Clonogenicity assay in 22Rv1 cells; format: cell-based; settings: 8 days treatment, crystal violet
In short: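 22Rv1 cells were seeded at 50,000 per well in 6-well plates. They were treated continuously with the test compound at the indicated concentrations for 8 days, then stained with 0.5% crystal violet. Three independent biological experiments were run.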

[2] = molecular target: T1, SET7/9 (Homo sapiens, UniProt Q8WTS6); test: Radioactive methyltransferase assay, SET7/9; format: biochemical; settings: 10 μM compound
T1 sequence (Q8WTS6 1-366): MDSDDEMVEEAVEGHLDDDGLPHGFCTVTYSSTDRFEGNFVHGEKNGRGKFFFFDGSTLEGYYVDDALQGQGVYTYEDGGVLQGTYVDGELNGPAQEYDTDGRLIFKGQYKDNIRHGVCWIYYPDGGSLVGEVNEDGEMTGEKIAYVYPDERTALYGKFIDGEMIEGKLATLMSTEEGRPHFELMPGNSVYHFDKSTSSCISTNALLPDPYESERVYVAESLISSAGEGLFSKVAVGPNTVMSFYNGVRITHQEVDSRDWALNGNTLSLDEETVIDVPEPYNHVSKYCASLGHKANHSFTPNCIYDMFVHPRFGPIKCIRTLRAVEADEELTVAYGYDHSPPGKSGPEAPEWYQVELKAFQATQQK
In short: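 The selectivity screen covered 21 protein methyltransferases in radioisotope-based MT HotSpot methyltransferase assays run by a contract laboratory. Test compound was at 10 μM. Each assay was run in duplicate and reported as mean ± SD of the two replicates.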

[3] = molecular target: T1, SET7/9; test: Western blot of SET7/9 protein level in 22Rv1 cells; format: cell-based; settings: indicated concentration, 24 h, WB
In short: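 22Rv1 cells were treated with the test compound at the indicated concentrations for 24 h. Cells were lysed in RIPA containing protease inhibitor cocktail, and protein was resolved by SDS-PAGE and transferred to PVDF. Primary antibody was applied overnight at 4 °C, with β-actin as loading control. Blots are representative of two independent experiments.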

[4] = molecular target: EZH2 (Homo sapiens, UniProt Q15910); test: Western blot of EZH2 protein level in 22Rv1 cells; format: cell-based; settings: indicated concentration, 24 h, WB
Sequence of EZH2 (Q15910 whole entry): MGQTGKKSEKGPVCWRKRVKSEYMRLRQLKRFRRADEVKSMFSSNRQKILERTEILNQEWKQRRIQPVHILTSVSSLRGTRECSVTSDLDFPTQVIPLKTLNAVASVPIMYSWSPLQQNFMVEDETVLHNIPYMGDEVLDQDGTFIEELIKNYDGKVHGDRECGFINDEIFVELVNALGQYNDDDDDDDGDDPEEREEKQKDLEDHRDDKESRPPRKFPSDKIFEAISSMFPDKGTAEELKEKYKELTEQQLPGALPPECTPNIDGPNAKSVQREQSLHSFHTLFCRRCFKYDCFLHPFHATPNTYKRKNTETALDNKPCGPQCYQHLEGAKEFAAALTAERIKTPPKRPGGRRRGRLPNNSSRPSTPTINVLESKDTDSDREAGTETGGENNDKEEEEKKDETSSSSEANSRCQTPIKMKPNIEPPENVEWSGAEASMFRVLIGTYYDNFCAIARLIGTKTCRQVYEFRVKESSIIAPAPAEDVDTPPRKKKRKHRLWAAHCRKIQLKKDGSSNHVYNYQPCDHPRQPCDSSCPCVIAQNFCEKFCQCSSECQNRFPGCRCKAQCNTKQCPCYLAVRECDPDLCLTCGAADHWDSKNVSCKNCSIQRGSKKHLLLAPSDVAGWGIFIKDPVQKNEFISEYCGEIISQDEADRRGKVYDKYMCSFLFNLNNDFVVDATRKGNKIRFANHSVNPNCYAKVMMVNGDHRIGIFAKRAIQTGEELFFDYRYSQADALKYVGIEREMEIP

[5] = molecular target: T2, G9a (Homo sapiens, UniProt Q96KQ7); test: Western blot of G9a protein levels in cancer cells; format: cell-based
T2 sequence (Q96KQ7 1-1210): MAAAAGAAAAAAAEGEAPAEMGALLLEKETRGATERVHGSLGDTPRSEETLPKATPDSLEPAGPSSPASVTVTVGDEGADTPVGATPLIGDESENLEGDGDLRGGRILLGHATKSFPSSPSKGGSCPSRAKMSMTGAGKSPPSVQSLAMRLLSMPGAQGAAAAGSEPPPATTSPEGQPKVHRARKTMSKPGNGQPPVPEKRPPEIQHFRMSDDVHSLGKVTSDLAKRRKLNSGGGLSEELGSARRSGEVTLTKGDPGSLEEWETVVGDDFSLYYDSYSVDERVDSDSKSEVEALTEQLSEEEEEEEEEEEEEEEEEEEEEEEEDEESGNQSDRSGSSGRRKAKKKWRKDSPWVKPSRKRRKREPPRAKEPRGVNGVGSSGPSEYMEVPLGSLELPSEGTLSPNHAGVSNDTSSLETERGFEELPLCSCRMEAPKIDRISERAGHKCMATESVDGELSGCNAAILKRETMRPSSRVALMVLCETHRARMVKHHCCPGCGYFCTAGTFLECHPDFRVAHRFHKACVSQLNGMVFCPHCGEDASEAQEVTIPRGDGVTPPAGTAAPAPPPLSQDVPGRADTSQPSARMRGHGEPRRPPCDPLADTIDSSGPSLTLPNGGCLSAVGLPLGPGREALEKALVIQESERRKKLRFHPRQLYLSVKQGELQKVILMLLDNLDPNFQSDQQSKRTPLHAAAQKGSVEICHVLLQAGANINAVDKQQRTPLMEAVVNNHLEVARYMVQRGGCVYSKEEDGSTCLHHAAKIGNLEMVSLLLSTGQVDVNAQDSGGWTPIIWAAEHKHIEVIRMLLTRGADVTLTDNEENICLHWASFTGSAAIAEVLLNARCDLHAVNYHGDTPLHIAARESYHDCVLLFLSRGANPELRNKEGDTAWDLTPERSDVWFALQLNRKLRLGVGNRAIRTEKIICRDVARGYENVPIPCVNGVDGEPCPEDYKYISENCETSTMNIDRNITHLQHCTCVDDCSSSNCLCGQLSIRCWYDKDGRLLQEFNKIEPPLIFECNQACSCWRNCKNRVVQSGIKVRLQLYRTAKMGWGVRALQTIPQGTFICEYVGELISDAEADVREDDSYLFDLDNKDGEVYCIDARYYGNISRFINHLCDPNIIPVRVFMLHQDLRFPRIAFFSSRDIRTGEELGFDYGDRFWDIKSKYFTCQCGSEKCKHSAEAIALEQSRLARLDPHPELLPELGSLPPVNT
In short: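 Cells (22Rv1, K562, H1299) were treated for 24 h at the indicated concentrations; 22Rv1 time courses were run at 3 μM. Cells were lysed in RIPA with protease inhibitors, and 10–30 μg of protein was resolved by SDS-PAGE and transferred to PVDF. Blots were probed overnight at 4 °C, with vinculin/β-actin as loading controls. Band intensity was normalised to DMSO, with n = 2 independent experiments (mean ± SD).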

Structure (SMILES): COc1cc2c(NC3CCN(CCCC(=O)NCCCCCCCCCCCC(=O)N[C@H](C(=O)N4C[C@H](O)C[C@H]4C(=O)NCc4ccc(-c5scnc5C)cc4)C(C)(C)C)CC3)nc(N3CCC(F)(F)CC3)nc2cc1OCCCN1CCCC1 [Compound 10, (2S,4R)-1-((S)-2-(12-(4-(4-((2-(4,4-difluoropiperidin-1-yl)-6-methoxy-7-(3-(pyrrolidin-1-yl)propoxy)quinazolin-4-yl)amino)piperidin-1-yl)butanamido)dodecanamido)-3,3-dimethylbutanoyl)-4-hydroxy-N-(4-(4-methylthiazol-5-yl)benzyl)pyrrolidine-2-carboxamide]
- inhibition of 22Rv1 cell colony formation [1]: able to inhibit
- inhibition of SET7/9 [2]: moderately inhibited
- SET7/9 degradation [3]: cannot induce the degradation
- EZH2 degradation [4]: cannot induce the degradation
- G9a degradation, in words ([5]; 22Rv1 cells, 1 μM, 24 h, WB (Figure 3A)): potently induced degradation
- duration of G9a degradation effect ([5]; 22Rv1 cells, 3 μM): up to 48 h
- time at which G9a degradation was first observed ([5]; 22Rv1 cells, 3 μM): 4 h
- time to complete G9a degradation ([5]; 22Rv1 cells, 3 μM): around 24 h
- G9a degradation, in words ([5]; H1299 cells, 3 μM, 24 h, WB): degraded
- G9a degradation, in words ([5]; K562 cells, 3 μM, 24 h, WB): induced G9a and GLP degradation
- DC50 ([5]; read-out: half-maximal degradation concentration (DC50) for G9a, 22Rv1 cells, 24 h, WB): 0.274 ± 0.002 µM
